pKd: −log10 of the molar value.
How the values were obtained:
[1] = target: T1, tRNA (guanine-N(1)-)-methyltransferase (Pseudomonas aeruginosa (strain ATCC 15692 / DSM 22644 / CIP 104116 / JCM14847 / LMG 12228 / 1C / PRS 101 / PAO1), UniProt Q9HXQ1); assay: Binding affinity to Pseudomonas aeruginosa tRNA (guanine(37)-N1)-methyltransferase (Leu5 to Asp25 residues) expressed in Escherichia coli BL21 (DE3) Rosetta T1R cells by surface plasmon resonance assay
T1 sequence (Q9HXQ1 whole entry): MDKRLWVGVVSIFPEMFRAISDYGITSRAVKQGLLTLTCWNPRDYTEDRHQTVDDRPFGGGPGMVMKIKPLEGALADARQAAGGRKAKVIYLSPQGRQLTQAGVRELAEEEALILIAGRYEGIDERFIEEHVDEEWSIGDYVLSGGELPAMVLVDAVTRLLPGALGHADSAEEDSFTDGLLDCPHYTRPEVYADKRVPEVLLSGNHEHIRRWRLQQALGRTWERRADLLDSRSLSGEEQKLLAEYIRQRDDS
How it was run: (§1)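 SPR at 25 °C. His-tagged TrmD (50 μg/mL) captured on an anti-His antibody surface (about 2200 RU), with a blank reference cell. Buffer: 50 mM Tris-HCl pH 8, 150 mM NaCl, 1 mM MgCl2, 1 mM DTT, 0.05% Tween-20. Analyte in 2-fold dilutions, injected lowest to highest at 30 μL/min, 30 s contact, 240 s dissociation. KD from steady-state affinity fit.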

[2] = target: T2, tRNA (guanine-N(1)-)-methyltransferase (Pseudomonas aeruginosa (strain ATCC 15692 / DSM 22644 / CIP 104116 / JCM14847 / LMG 12228 / 1C / PRS 101 / PAO1)) (UniProt Q9HXQ1); assay: Binding affinity to Pseudomonas aeruginosa tRNA (guanine(37)-N1)-methyltransferase (Leu5 to Asp25 residues) expressed in Escherichia coli BL21 (DE3) Rosetta T1R cells assessed as association rate constant by surface plasmon resonance assay; how it was run: as §1
T2 sequence (whole entry): T1 sequence (Q9HXQ1 whole entry)

[3] = target: T3, tRNA (guanine-N(1)-)-methyltransferase (Staphylococcus aureus (strain NCTC 8325 / PS 47), UniProt Q2FZ43); assay: Binding affinity to full length Staphylococcus aureus tRNA (guanine(37)-N1)-methyltransferase expressed in Escherichia coli BL21 (DE3) by surface plasmon resonance assay; how it was run: as §1
T3 sequence (Q2FZ43 whole entry): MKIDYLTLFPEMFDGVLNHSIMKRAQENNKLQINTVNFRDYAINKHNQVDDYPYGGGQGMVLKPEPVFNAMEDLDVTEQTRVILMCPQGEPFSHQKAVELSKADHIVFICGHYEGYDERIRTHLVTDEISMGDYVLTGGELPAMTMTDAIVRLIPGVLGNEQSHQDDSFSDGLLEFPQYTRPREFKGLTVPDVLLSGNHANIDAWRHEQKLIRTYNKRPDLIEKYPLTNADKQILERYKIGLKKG

[4] = target: T4, tRNA (guanine-N(1)-)-methyltransferase (Staphylococcus aureus (strain NCTC 8325 / PS 47)) (UniProt Q2FZ43); assay: Binding affinity to full length Staphylococcus aureus tRNA (guanine(37)-N1)-methyltransferase expressed in Escherichia coli BL21 (DE3) assessed as association rate constant by surface plasmon resonance assay; how it was run: as §1
T4 sequence (whole entry): T3 sequence (Q2FZ43 whole entry)

[5] = target: T2, tRNA (guanine-N(1)-)-methyltransferase (Pseudomonas aeruginosa (strain ATCC 15692 / DSM 22644 / CIP 104116 / JCM14847 / LMG 12228 / 1C / PRS 101 / PAO1)); assay: Binding affinity to Pseudomonas aeruginosa tRNA (guanine(37)-N1)-methyltransferase (Leu5 to Asp25 residues) expressed in Escherichia coli BL21 (DE3) Rosetta T1R cells assessed as dissociation rate constant by surface plasmon resonance assay; how it was run: as §1
[6] = target: T5, tRNA (guanine-N(1)-)-methyltransferase (Mycobacterium tuberculosis (strain ATCC 25618 / H37Rv)) (UniProt P9WFY7); assay: Binding affinity to full length Mycobacterium tuberculosis tRNA (guanine(37)-N1)-methyltransferase expressed in Escherichia coli BL21 (DE3) assessed as dissociation rate constant by surface plasmon resonance assay; how it was run: as §1
T5 sequence (whole entry): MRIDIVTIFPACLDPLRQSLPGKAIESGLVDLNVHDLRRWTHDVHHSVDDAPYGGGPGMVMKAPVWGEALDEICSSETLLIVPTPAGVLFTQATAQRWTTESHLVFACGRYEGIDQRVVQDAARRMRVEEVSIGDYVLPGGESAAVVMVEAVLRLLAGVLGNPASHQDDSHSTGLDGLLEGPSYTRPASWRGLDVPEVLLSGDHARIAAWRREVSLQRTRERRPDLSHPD

[7] = target: T5, tRNA (guanine-N(1)-)-methyltransferase (Mycobacterium tuberculosis (strain ATCC 25618 / H37Rv)); assay: Binding affinity to full length Mycobacterium tuberculosis tRNA (guanine(37)-N1)-methyltransferase expressed in Escherichia coli BL21 (DE3) assessed as association rate constant by surface plasmon resonance assay; how it was run: as §1
[8] = target: T6, tRNA (guanine-N(1)-)-methyltransferase (Mycobacterium tuberculosis (strain ATCC 25618 / H37Rv), UniProt P9WFY7); assay: Binding affinity to full length Mycobacterium tuberculosis tRNA (guanine(37)-N1)-methyltransferase expressed in Escherichia coli BL21 (DE3) by surface plasmon resonance assay; how it was run: as §1
T6 sequence (P9WFY7 whole entry): T5 sequence (whole entry)

[9] = target: T2, tRNA (guanine-N(1)-)-methyltransferase (Pseudomonas aeruginosa (strain ATCC 15692 / DSM 22644 / CIP 104116 / JCM14847 / LMG 12228 / 1C / PRS 101 / PAO1)); assay: Binding affinity to Pseudomonas aeruginosa tRNA (guanine(37)-N1)-methyltransferase (Leu5 to Asp25 residues) expressed in Escherichia coli BL21 (DE3) Rosetta T1R cells assessed as thermal stabilization of protein by measuring change in melting temperature at 2 mM by SYPRO orange based thermal shift assay
How it was run: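 Thermal shift: 4 μM TrmD with 5× SYPRO Orange and ligand in 50 mM Tris-HCl pH 8, 150 mM NaCl, 1 mM MgCl2, 1 mM DTT, 0.05% Tween-20. Buffer-only control. Heated from 25 to 95 °C in a real-time PCR instrument, and Tm taken as the unfolding midpoint. Ligand levels: SAH 2 mM, inhibitors 0.1 mM.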

[10] = target: T4, tRNA (guanine-N(1)-)-methyltransferase (Staphylococcus aureus (strain NCTC 8325 / PS 47)); assay: Binding affinity to full length Staphylococcus aureus tRNA (guanine(37)-N1)-methyltransferase expressed in Escherichia coli BL21 (DE3) assessed as dissociation rate constant by surface plasmon resonance assay; how it was run: as §1

`Nc1ncnc2c1ncn2[C@@H]1O[C@H](CSCC[C@H](N)C(=O)O)[C@@H](O)[C@H]1O` [S-ADENOSYLHOMOCYSTEINE] showed a pKd [1] of 5.23, a Ka [2] of 55500 M⁻¹ s⁻¹ and a pKd [3] of 5.48. For the same molecule, the Ka [4] was 279000 M⁻¹ s⁻¹, the Kdiss [5] was 0.326 s⁻¹ and the Kdiss [6] was 0.0775 s⁻¹. For the same molecule, the Ka [7] was 7700 M⁻¹ s⁻¹, the pKd [8] was 5.00 and the ΔTm [9] was 4 to 29 °C. For the same molecule, the Kdiss [10] was 0.92 s⁻¹.

Reference: ChEMBL document CHEMBL4373727, “Thienopyrimidinone Derivatives That Inhibit Bacterial tRNA (Guanine37-N1)-Methyltransferase (TrmD) by Restructuring the Active Site with a Tyrosine-Flipping Mechanism” (J Med Chem, 2019)
